IC50 data for two compounds are collected here from ChEMBL document CHEMBL1155589, “Use of COMPARE analysis to discover new natural product drugs: isolation of camptothecin and 9-methoxycamptothecin from a new source” (J Nat Prod, 2000).

The structures appear in SMILES notation. ≈ marks a conversion by molar mass, not a printed value. Where only a bound is given, the exact number is not on record here.

Type in all cases: functional, organism-based
In assay [1] the test system is Saccharomyces cerevisiae. The experiment in a line: Growth inhibition of RAD52/topoisomerase 1 deficient Saccharomyces cerevisiae RS321N harbouring plasmid containing human topoisomerase 1 in galactose medium after 48 hrs. A digest of the protocol: (§1)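 Strains: RS321N (rad52 top1) carrying a single-copy plasmid with human TOP1 under the GAL1 promoter; RS321NYCp50 (vector control, tested in galactose); RS322N (rad52). Cells diluted to OD600 0.01 in synthetic minimal medium with glucose or galactose. Compounds added in DMSO (final <1%). Incubated 48 h at 30 °C in a humidified chamber. Read as background-subtracted OD595. Growth decrease relative to drug-free wells, from concentration-response, gave IC50.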

Assay [2] concerns Saccharomyces cerevisiae. Briefly: Growth inhibition of Saccharomyces cerevisiae RS321N containing YCp50 vector plasmid after 48 hrs. A digest of the protocol: as §1
Assay [3] deals with Saccharomyces cerevisiae. Briefly: Growth inhibition of RAD52/topoisomerase 1 deficient Saccharomyces cerevisiae RS321N harbouring plasmid containing human topoisomerase 1 in glucose medium after 48 hrs. In a few lines: as §1
In assay [4] the test system is Saccharomyces cerevisiae. The experiment in a line: Growth inhibition of RAD52 deficient Saccharomyces cerevisiae RS322 carrying pRAD52 in galactose medium after 48 hrs.
The test system of assay [5] is Saccharomyces cerevisiae. Briefly: Growth inhibition of RAD52 deficient Saccharomyces cerevisiae RS322 carrying pRAD52 in glucose medium after 48 hrs.
The test system of assay [6] is Saccharomyces cerevisiae. Briefly: Growth inhibition of Saccharomyces cerevisiae expressing wild type erg6 in glucose medium after 48 hrs.
The subject of assay [7] is Saccharomyces cerevisiae. Briefly: Growth inhibition of RAD52/topoisomerase-1 deficient Saccharomyces cerevisiae RS321 in glucose medium after 48 hrs. A digest of the protocol: as §1
For assay [8], the system named is Saccharomyces cerevisiae. The experiment in a line: Growth inhibition of RAD52 deficient Saccharomyces cerevisiae RS322 in glucose medium after 48 hrs. In a few lines: as §1

Regarding `CC[C@@]1(O)C(=O)OCc2c1cc1n(c2=O)Cc2cc3ccccc3nc2-1` [CAMPTOTHECIN], the IC50 in assay [1] was 0.014 µg/mL (≈ 0.0402 µM); in assay [2], 0.16 µg/mL (≈ 0.459 µM); in assay [3], more than 100 µg/mL; in assay [4], 0.18 µg/mL (≈ 0.517 µM); in assay [5], more than 100 µg/mL; in assay [6], more than 100 µg/mL. The values for the IC50 in assay [7] and in assay [8] were more than 100 µg/mL and 0.06 µg/mL (≈ 0.172 µM), respectively.
Consider `CC[C@@]1(O)C(=O)OCc2c1cc1n(c2=O)Cc2cc3c(CN(C)C)c(O)ccc3nc2-1` [TOPOTECAN], for which the IC50 is 9.9 µg/mL (≈ 23.5 µM) in assay [1] and more than 100 µg/mL in assay [3].
